Data from ChEMBL document CHEMBL1126032, “Nonpeptide renin inhibitors employing a novel 3-aza(or oxa)-2,4-dialkyl glutaric acid moiety as a P2/P3 amide bond replacement” (J Med Chem, 1992).
pIC50: −log10 of the molar value.

Legend:
Renin [1] = target: T1, Renin (Homo sapiens, UniProt P00797); assay: In vitro potency against purified renin at a pH of 6.0.
T1 sequence (P00797 whole entry): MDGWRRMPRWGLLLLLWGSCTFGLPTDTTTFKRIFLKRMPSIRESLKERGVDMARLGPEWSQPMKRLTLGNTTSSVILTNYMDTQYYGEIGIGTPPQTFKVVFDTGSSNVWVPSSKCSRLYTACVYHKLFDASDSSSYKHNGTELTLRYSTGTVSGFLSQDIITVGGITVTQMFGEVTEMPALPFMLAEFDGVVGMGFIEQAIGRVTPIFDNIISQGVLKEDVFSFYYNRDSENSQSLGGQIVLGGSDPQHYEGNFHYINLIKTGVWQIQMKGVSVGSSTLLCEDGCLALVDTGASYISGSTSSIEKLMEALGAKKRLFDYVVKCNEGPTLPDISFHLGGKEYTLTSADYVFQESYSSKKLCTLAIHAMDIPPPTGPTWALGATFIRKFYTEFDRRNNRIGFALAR
Method in brief: (§1)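 Human renin, either purified enzyme or renin in plasma, was assayed at the stated pH. Inhibition was reported as IC50 in nM.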

Renin [2] = target: T1, Renin; assay: In vitro potency against plasma renin at a pH of 6.0; format: cell-free; method in brief: as §1
Renin [3] = target: T1, Renin; assay: In vitro potency against purified renin at a pH of 7.4; method in brief: as §1
Renin [4] = target: T1, Renin; assay: In vitro potency against plasma renin at a pH of 7.4; format: cell-free; method in brief: as §1
[5] = Bioavailability in monkey (dose 10 mg/kg i.d. or 0.3 mg/kg i.v.); format: ADME, organism-based; conditions: primates, in vivo, iv
Method in brief: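 Male cynomolgus monkeys (3–5 kg), salt-depleted, fasted overnight, pentobarbital-anesthetized (15 mg/kg bolus, then 0.10 mg kg⁻¹ min⁻¹ infusion). Compound given as HCl salt solution, either iv via a leg vein or id by catheter into the proximal duodenum after laparotomy; one dose per monkey. Serial plasma levels were measured by HPLC or bioassay, and AUC was fitted to a biexponential decay. Bioavailability = dose-corrected AUC(id)/AUC(iv) × 100.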

Row | Structure (SMILES) | pIC50 (Renin [1]) | pIC50 (Renin [4]) | other results
1 | CCCC[C@H](O[C@@H](Cc1ccccc1)C(=O)N1CCC(OCCC)CC1)C(=O)N[C@@H](CC1CCCCC1)[C@@H](O)[C@@H](O)CC(C)C | 6.54 | – | –
2 | CCCC[C@H](O[C@@H](Cc1ccccc1)C(=O)N1CCCCC1)C(=O)N[C@@H](CC1CCCCC1)[C@@H](O)[C@@H](O)CC(C)C | 7.62 | – | –
3 | CCNC(=O)[C@H](Cc1ccccc1)O[C@@H](C)C(=O)N[C@@H](CC1CCCCC1)[C@@H](O)[C@@H](O)CC(C)C | 6.89 | – | –
4 | CC(C)C[C@H](O)[C@H](O)[C@H](CC1CCCCC1)NC(=O)C(C)N[C@H](Cc1ccccc1)C(=O)N1CCOCC1 (single isomer, unassigned; less polar) | 5.80 | – | –
5 | CC(C)C[C@H](O)[C@H](O)[C@H](CC1CCCCC1)NC(=O)C(C)N[C@@H](Cc1ccccc1)C(=O)N1CCOCC1 (single isomer, unassigned; less polar) | 7.07 | – | –
6 | CC[C@H](O[C@@H](Cc1ccccc1)C(=O)N1CCC(OCOC)CC1)C(=O)N[C@@H](CC1CCCCC1)[C@@H](O)[C@@H](O)CC(C)C | 9.05 | 6.92 | pIC50 (Renin [2]): 8.10; pIC50 (Renin [3]): 8.27
7 | CCCC[C@H](O[C@@H](Cc1ccccc1)C(=O)N1CCC(SCOC)CC1)C(=O)N[C@@H](CC1CCCCC1)[C@@H](O)[C@@H](O)CC(C)C | 8.74 | 6.92 | –
8 | CCCC[C@H](O[C@@H](Cc1ccccc1)C(=O)N1CCOCC1)C(=O)N[C@@H](CC1CCCCC1)[C@@H](O)[C@@H](O)CC(C)C | 7.82 | 6.00 | –
9 | CCN(CC)C(=O)[C@H](Cc1ccccc1)O[C@@H](C)C(=O)N[C@@H](CC1CCCCC1)[C@@H](O)[C@@H](O)CC(C)C | < 6.00 | – | –
10 | CCCCC1CCN(C(=O)[C@H](Cc2ccccc2)O[C@@H](CCCC)C(=O)N[C@@H](CC2CCCCC2)[C@@H](O)[C@@H](O)CC(C)C)CC1 | 5.96 | – | –
11 | CC(C)C[C@H](O)[C@H](O)[C@H](CC1CCCCC1)NC(=O)[C@H](C)O[C@@H](Cc1ccccc1)C(=O)N1CCOCC1 | 7.35 | 5.37 | –
12 | CCOC(=O)C(CCc1ccccc1)N[C@@H](C)C(=O)N[C@@H](CC1CCCCC1)[C@@H](O)[C@@H](O)CC(C)C (single isomer, unassigned; more polar) | 6.82 | – | –
13 | CC(C)C[C@H](O)[C@H](O)[C@H](CC1CCCCC1)NC(=O)[C@H](C)O[C@@H](Cc1ccccc1)C(=O)N1CCC1 | – | 6.00 | –
14 | CC(C)C[C@H](N[C@@H](Cc1ccccc1)C(=O)OC(C)(C)C)C(=O)N[C@@H](CC1CCCCC1)[C@@H](O)[C@@H](O)CC(C)C | 6.47 | – | –
15 | CCCC[C@H](O[C@@H](Cc1ccccc1)C(=O)N1CCC(OCS(C)(=O)=O)CC1)C(=O)N[C@@H](CC1CCCCC1)[C@@H](O)[C@@H](O)CC(C)C | 6.11 | – | –
16 | CC(C)C[C@H](O)[C@H](O)[C@H](CC1CCCCC1)NC(=O)[C@H](C)O[C@@H](Cc1ccccc1)C(=O)N1CCCCC1 | 7.60 | 5.09 | –
17 | CCCC[C@H](N[C@@H](Cc1ccccc1)C(=O)N1CCC(OCCOC)CC1)C(=O)N[C@@H](CC1CCCCC1)[C@@H](O)[C@@H](O)CC(C)C | 7.51 | 5.74 | –
18 | CCCC[C@H](O[C@@H](Cc1ccccc1)C(=O)N1CCC(OCOC)CC1)C(=O)N[C@@H](CC1CCCCC1)[C@@H](O)[C@@H](O)CC(C)C | 9.00 | 7.89 | pIC50 (Renin [2]): 8.52; pIC50 (Renin [3]): 8.49
19 | CCOC(=O)C(CCc1ccccc1)N[C@@H](CC(C)C)C(=O)N[C@@H](CC1CCCCC1)[C@@H](O)[C@@H](O)CC(C)C (single isomer, unassigned; more polar) | 6.80 | – | –
20 | CCCC[C@H](N[C@@H](Cc1ccccc1)C(=O)N1CCC(OCOC)CC1)C(=O)N[C@@H](CC1CCCCC1)[C@@H](O)[C@@H](O)CC(C)C | 8.96 | 7.77 | pIC50 (Renin [2]): 8.41; pIC50 (Renin [3]): 8.55

Row | Structure (SMILES) | pIC50 (Renin [1]) | pIC50 (Renin [4]) | other results
21 | CC(C)C[C@H](O)[C@H](O)[C@H](CC1CCCCC1)NC(=O)C(C)N[C@H](Cc1ccccc1)C(=O)N1CCOCC1 (single isomer, unassigned) | 6.00 | – | –
22 | CCCC[C@H](O[C@@H](Cc1ccccc1)C(=O)N1CCC(O)CC1)C(=O)N[C@@H](CC1CCCCC1)[C@@H](O)[C@@H](O)CC(C)C | 6.89 | – | –
23 | C=CCOC1CCN(C(=O)[C@H](Cc2ccccc2)O[C@@H](CCCC)C(=O)N[C@@H](CC2CCCCC2)[C@@H](O)[C@@H](O)CC(C)C)CC1 | 6.80 | – | –
24 | CCCCNC(=O)[C@@H](C[C@H](O)[C@H](CC1CCCCC1)NC(=O)[C@H](CCCC)N[C@@H](Cc1ccccc1)C(=O)N1CCC(OCOC)CC1)C(C)C | 9.05 | 8.06 | bioavailability [5]: 7.1%
25 | CCOC(=O)C(CCc1ccccc1)N[C@@H](C)C(=O)N[C@@H](CC1CCCCC1)[C@@H](O)[C@@H](O)CC(C)C (single isomer, unassigned; less polar) | 6.89 | – | –
26 | CC(C)C[C@@H](N[C@@H](Cc1ccccc1)C(=O)OC(C)(C)C)C(=O)N[C@@H](CC1CCCCC1)[C@@H](O)[C@@H](O)CC(C)C | 5.57 | – | –
27 | CCCCNC(=O)[C@@H](C[C@H](O)[C@H](CC1CCCCC1)NC(=O)[C@H](CCCC)O[C@@H](Cc1ccccc1)C(=O)N1CCC(OCOC)CC1)C(C)C | 8.92 | 8.09 | –
28 | CCCC[C@H](O[C@@H](Cc1ccccc1)C(=O)N1CCC(OC[S+](C)[O-])CC1)C(=O)N[C@@H](CC1CCCCC1)[C@@H](O)[C@@H](O)CC(C)C (some centres undefined) | 6.11 | – | –
29 | CC(C)C[C@H](O)[C@H](O)[C@H](CC1CCCCC1)NC(=O)[C@H](C)O[C@@H](Cc1ccccc1)C(=O)N1CCCC1 | – | 5.43 | –
30 | CC(C)CC(N[C@@H](CCc1ccccc1)C(=O)OC(C)(C)C)C(=O)N[C@@H](CC1CCCCC1)[C@@H](O)[C@@H](O)CC(C)C (stereo in doubt; form 1) | 5.40 | – | –
31 | CCCC[C@H](O[C@@H](Cc1ccccc1)C(=O)N1CCC(CCOC)CC1)C(=O)N[C@@H](CC1CCCCC1)[C@@H](O)[C@@H](O)CC(C)C | 7.74 | 5.89 | –
32 | CCC[C@H](O[C@@H](Cc1ccccc1)C(=O)N1CCC(OCOC)CC1)C(=O)N[C@@H](CC1CCCCC1)[C@@H](O)[C@@H](O)CC(C)C | 8.85 | 7.51 | pIC50 (Renin [2]): 8.48; pIC50 (Renin [3]): 8.26
33 | CC(C)C[C@H](O)[C@H](O)[C@H](CC1CCCCC1)NC(=O)C(C)N[C@@H](Cc1ccccc1)C(=O)N1CCOCC1 (single isomer, unassigned; more polar) | 6.00 | – | –
34 | CCCC[C@H](N[C@@H](Cc1ccccc1)C(=O)N1CCOCC1)C(=O)N[C@@H](CC1CCCCC1)[C@@H](O)[C@@H](O)CC(C)C | 7.89 | 5.92 | –
35 | CC(C)CC(N[C@@H](CCc1ccccc1)C(=O)OC(C)(C)C)C(=O)N[C@@H](CC1CCCCC1)[C@@H](O)[C@@H](O)CC(C)C (stereo in doubt; form 2) | 6.00 | – | –
36 | CCCC[C@@H](N[C@@H](Cc1ccccc1)C(=O)N1CCOCC1)C(=O)N[C@@H](CC1CCCCC1)[C@@H](O)[C@@H](O)CC(C)C | 6.12 | – | –
37 | CCCC[C@H](O[C@@H](Cc1ccccc1)C(=O)N1CCC(OC)CC1)C(=O)N[C@@H](CC1CCCCC1)[C@@H](O)[C@@H](O)CC(C)C | 7.36 | – | –
38 | CCCC[C@H](O[C@@H](Cc1ccccc1)C(=O)N1CCC(OCSC)CC1)C(=O)N[C@@H](CC1CCCCC1)[C@@H](O)[C@@H](O)CC(C)C | 6.89 | – | –
39 | CCOC(=O)C(CCc1ccccc1)N[C@@H](CC(C)C)C(=O)N[C@@H](CC1CCCCC1)[C@@H](O)[C@@H](O)CC(C)C (stereo in doubt) | 6.62 | – | –
40 | COCOC1CCN(C(=O)[C@H](Cc2ccccc2)O[C@@H](C)C(=O)N[C@@H](CC2CCCCC2)[C@@H](O)[C@@H](O)CC(C)C)CC1 | – | 6.47 | pIC50 (Renin [2]): 7.57; pIC50 (Renin [3]): 8.15
